These results are taken from ChEMBL document CHEMBL3877290, “Targeting the entry region of Hsp90's ATP binding pocket with a novel 6,7-dihydrothieno[3,2-c]pyridin-5(4H)-yl amide” (Eur J Med Chem, 2016).

Series [1] can be described thus: Antiproliferative activity against Her2-overexpressing human SKBR3 cells after 1 to 3 days by MTS assay. The note with it: SK-BR-3. It is filed as functional. The method in brief: (§1)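 Cells seeded at 3 × 10^3 (Skbr3) or 2 × 10^3 (H1975) per well and left to attach overnight, then exposed to varying compound concentrations or 1% DMSO vehicle at 37 °C for 1, 2 and 3 days. Viability read by MTS colorimetric assay at 490 nm and expressed as percent of DMSO-only absorbance. Skbr3 in RPMI 1640 with 25 mM HEPES; H1975 in RPMI 1640 with L-glutamine; both with 10% FBS and penicillin/streptomycin.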
(Tetrazolium assays rely on reduction of a dye to a coloured formazan, in cell work by metabolically active cells.)

The nature of series [2]: Antiproliferative activity against gefitinib-resistant human NCI-H1975 cells after 1 to 3 days by MTS assay. It counts as functional. The method in brief: as §1
The target of series [3] is Heat shock protein HSP 90-alpha (Homo sapiens, UniProt P07900). Kind of series: Inhibition of fluorescein isothiocyanate labeled geldanamycin binding to N-terminal domain of full length human recombinant Hsp90alpha expressed in Escherichia coli BL21 (DE3) after 14 hrs by fluorescence polarization assay. (In fluorescence polarisation assays a small probe gives low polarisation when free and higher when bound to something large.)

Series [4] deals with NCI-H1975. The experiment in a line: cells. The note with it: Homo sapiens, NCI-H1975, 24 h, read-out: Activity.
The target in a further series is Cytochrome P450 2D6 (Homo sapiens, UniProt P10635). The experiment in a line: Inhibition of CYP2D6 in human liver microsomes assessed as dextromethorphan O-demethylation by LC/MS/MS analysis. It is filed as ADME. In a few lines:
(§2)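 Pooled human liver microsomes incubated without and with compound at 0–50 µM final (acetonitrile below 0.5%); probe activities in cocktail incubation: phenacetin O-deethylation (CYP1A2), tolbutamide 4-hydroxylation (2C9), omeprazole hydroxylation (2C19), dextromethorphan O-demethylation (2D6), midazolam 1'-hydroxylation (3A). Metabolites quantified by tandem mass spectrometry; duplicates; IC50 derived.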
A general note: Liver microsomes are a subcellular fraction often used to study metabolism.

In series [5] the target is T1, Heat shock protein HSP90 (Homo sapiens) (UniProt P07900+P08238). The conditions noted are these: NCI-H1975, 0.05 to 2 uM.
Series [6] has as its system Mus musculus. Kind of series: Decrease of Akt level in human NCI-H1975 cells xenografted in NOD-scid IL2Rgamma-null mouse at 10 mg/kg, ip administered daily followed by weekend rest for 2 weeks by immunohistochemical analysis. It counts as functional, organism-based.
Series [7] concerns the target T1, Heat shock protein HSP90 (Homo sapiens). The conditions noted are these: NCI-H1975, 0.05 to 2 uM. This is another data set of the same source.
Series [8] shares this target. The note with it: NCI-H1975, 0.05 to 2 uM. This is another data set of the same source.
Series [9] deals with NCI-H1975. The experiment in a line: Induction of apoptosis in gefitinib-resistant human NCI-H1975 cells assessed as late apoptotic cells at 0.5 uM after 24 hrs by Annexin V-FITC/propidium iodide staining based flow cytometry (reference value: 2.79%). It counts as functional.
The test system of series [10] is Mus musculus. Kind of series: Toxicity in NOD-scid IL2Rgamma-null mouse xenografted with human NCI-H1975 cells assessed as body weight loss at 10 mg/kg, ip administered daily followed by weekend rest for 2 weeks measured twice per week during compound dosing. It counts as organism-based. The conditions noted are these: in vivo, 336 h. In a few lines:
(§3)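 NSG mice (8 per group, randomised) received 2.0 × 10^6 H1975 cells s.c. in the left flank on day zero. Dosing began once tumours reached 500 mm3: i.p. at 10 mg/kg or DMSO vehicle, daily with weekend rest, for 2 weeks. Body weight tracked and deaths recorded during treatment. Housing in individually ventilated cages at 25±2 °C with a 12 h light-dark cycle.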

For series [11], the target named is T1, Heat shock protein HSP90 (Homo sapiens). The conditions noted are these: NCI-H1975, 0.05 to 2 uM. This is another data set of the same source.
Series [12] concerns NCI-H1975. The experiment in a line: Induction of apoptosis in gefitinib-resistant human NCI-H1975 cells assessed as cleavage of caspase 3 at 0.5 uM after 24 hrs by Western blot analysis. It is filed as functional, cell-based. In a few lines: (§4)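 H1975 cells seeded 1 × 10^6 per 100 mm dish, attached overnight, exposed 24 h to 0.05, 0.1, 0.5, 1 and 2 µM compound, with 1% DMSO and 1 µM geldanamycin as controls. Lysed in Tris-HCl pH 7.6/NaCl/NP-40/deoxycholate/SDS buffer; 30 µg per lane SDS-PAGE, PVDF, 5% milk block, specific antibodies (PARP, caspase 3, cleaved caspase 3/8, β-actin), HRP secondary, ECL detection.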

In series [13] the test system is NCI-H1975. Kind of series: Induction of apoptosis in gefitinib-resistant human NCI-H1975 cells assessed as early apoptotic cells at 0.5 uM after 24 hrs by Annexin V-FITC/propidium iodide staining based flow cytometry (reference value: 1.85%). It counts as functional.
Series [14] concerns NCI-H1975. Kind of series: Induction of apoptosis in gefitinib-resistant human NCI-H1975 cells assessed as cleavage of PARP at 0.5 uM after 24 hrs by Western blot analysis. It counts as functional, cell-based. The method in brief: as §4
Series [15] concerns the target T1, Heat shock protein HSP90 (Homo sapiens). The note with it: NCI-H1975, 0.05 to 2 uM. The source holds these as a separate data set.
Series [16] deals with NCI-H1975. Kind of series: Antitumor activity against human NCI-H1975 cells xenografted in NOD-scid IL2Rgamma-null mouse assessed as tumor growth inhibition at 10 mg/kg, ip administered daily followed by weekend rest for 2 weeks measured twice per week during compound dosing. It is filed as functional, organism-based.
The subject of series [17] is NCI-H1975. The experiment in a line: Induction of apoptosis in gefitinib-resistant human NCI-H1975 cells assessed as viable cells at 0.5 uM after 24 hrs by Annexin V-FITC/propidium iodide staining based flow cytometry (reference value: 92.68%). It is filed as functional. The conditions noted are these: NCI-H1975, 24 h, read-out: Activity.
Series [18] relates to Mus musculus. The experiment in a line: Toxicity in NOD-scid IL2Rgamma-null mouse xenografted with human NCI-H1975 cells assessed as mortality at 10 mg/kg, ip administered daily followed by weekend rest for 2 weeks measured twice per week during compound dosing. It counts as organism-based. The note with it: in vivo, 336 h. In a few lines:
as §3

Series [19] concerns NCI-H1975. The experiment in a line: Induction of apoptosis in gefitinib-resistant human NCI-H1975 cells assessed as cleavage of caspase 8 at 0.5 uM after 24 hrs by Western blot analysis. It is filed as functional, cell-based. In a few lines: as §4
Series [20] in a line: Effect on beta-actin level in gefitinib-resistant human NCI-H1975 cells at 0.05 to 2 uM after 24 hrs by Western blot analysis. It counts as ADME, cell-based. The note with it: nci-h1975, 24 h. In a few lines: as §4
The next series addresses T2, Cytochrome P450 1A2 (Homo sapiens, UniProt P05177).
T2 sequence (P05177 whole entry): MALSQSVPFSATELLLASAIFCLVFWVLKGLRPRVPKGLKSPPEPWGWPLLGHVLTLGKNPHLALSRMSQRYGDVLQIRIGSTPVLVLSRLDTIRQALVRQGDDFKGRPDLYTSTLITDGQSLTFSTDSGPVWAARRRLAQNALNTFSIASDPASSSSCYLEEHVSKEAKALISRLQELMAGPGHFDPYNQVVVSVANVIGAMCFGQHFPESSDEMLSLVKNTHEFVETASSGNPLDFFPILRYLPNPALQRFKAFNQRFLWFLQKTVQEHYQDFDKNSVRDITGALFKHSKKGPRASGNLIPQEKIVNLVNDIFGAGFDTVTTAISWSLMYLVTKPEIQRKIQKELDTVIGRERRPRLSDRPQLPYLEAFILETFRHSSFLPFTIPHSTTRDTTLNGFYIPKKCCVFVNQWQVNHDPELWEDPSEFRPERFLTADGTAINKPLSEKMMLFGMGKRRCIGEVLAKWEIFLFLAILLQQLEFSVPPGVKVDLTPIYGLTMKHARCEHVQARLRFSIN
The experiment in a line: Inhibition of CYP1A2 in human liver microsomes assessed as phenacetin O-deethylation by LC/MS/MS analysis. It is filed as ADME. In a few lines: as §2

The target of a further series is Cytochrome P450 2C9 (Homo sapiens, UniProt P11712). Kind of series: Inhibition of CYP2C9 in human liver microsomes assessed as tolbutamide 4-methylhydroxylation by LC/MS/MS analysis. It counts as ADME. The method in brief: as §2
Chain of Cytochrome P450 2C9 (P11712 whole entry): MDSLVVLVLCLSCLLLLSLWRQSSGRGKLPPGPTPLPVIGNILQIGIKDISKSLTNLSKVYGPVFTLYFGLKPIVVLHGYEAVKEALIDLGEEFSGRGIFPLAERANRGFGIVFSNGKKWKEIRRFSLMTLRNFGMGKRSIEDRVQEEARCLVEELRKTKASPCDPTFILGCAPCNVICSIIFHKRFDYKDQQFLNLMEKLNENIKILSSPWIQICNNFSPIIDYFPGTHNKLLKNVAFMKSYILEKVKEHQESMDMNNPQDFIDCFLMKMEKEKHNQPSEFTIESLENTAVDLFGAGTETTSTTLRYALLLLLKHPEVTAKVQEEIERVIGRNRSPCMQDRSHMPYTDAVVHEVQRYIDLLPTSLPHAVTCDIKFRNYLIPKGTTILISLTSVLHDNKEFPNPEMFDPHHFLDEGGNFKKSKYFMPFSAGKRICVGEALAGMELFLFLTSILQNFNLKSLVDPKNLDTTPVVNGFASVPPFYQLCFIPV
Series [21] concerns NCI-H1975. The experiment in a line: Induction of apoptosis in gefitinib-resistant human NCI-H1975 cells assessed as necrotic cells at 0.5 uM after 24 hrs by Annexin V-FITC/propidium iodide staining based flow cytometry (reference value: 2.68%). It counts as functional.
The target of series [22] is T1, Heat shock protein HSP90 (Homo sapiens). The conditions noted are these: NCI-H1975, 0.05 to 2 uM. The source holds these as a separate data set.
A further series concerns the target CYP3A (Homo sapiens, UniProt P08684+P20815+P24462+Q9HB55). Kind of series: Inhibition of CYP3A in human liver microsomes assessed as midazolam 1'-hydroxylation by LC/MS/MS analysis. It is filed as ADME. The note with it: probe midazolam (1'-hydroxylation). In a few lines: as §2
A further series addresses Cytochrome P450 2C19 (Homo sapiens, UniProt P33261). Kind of series: Inhibition of CYP2C19 in human liver microsomes assessed as omepraozle hydroxylation by LC/MS/MS analysis. It counts as ADME. In a few lines:
as §2

The GI50 is the concentration that inhibits growth by half. As usually defined, the IC50 is the midpoint of a concentration-inhibition curve.

The source made the active and inactive calls. No cut-off for these calls is given here.

Chain of Cytochrome P450 2D6 (P10635 whole entry): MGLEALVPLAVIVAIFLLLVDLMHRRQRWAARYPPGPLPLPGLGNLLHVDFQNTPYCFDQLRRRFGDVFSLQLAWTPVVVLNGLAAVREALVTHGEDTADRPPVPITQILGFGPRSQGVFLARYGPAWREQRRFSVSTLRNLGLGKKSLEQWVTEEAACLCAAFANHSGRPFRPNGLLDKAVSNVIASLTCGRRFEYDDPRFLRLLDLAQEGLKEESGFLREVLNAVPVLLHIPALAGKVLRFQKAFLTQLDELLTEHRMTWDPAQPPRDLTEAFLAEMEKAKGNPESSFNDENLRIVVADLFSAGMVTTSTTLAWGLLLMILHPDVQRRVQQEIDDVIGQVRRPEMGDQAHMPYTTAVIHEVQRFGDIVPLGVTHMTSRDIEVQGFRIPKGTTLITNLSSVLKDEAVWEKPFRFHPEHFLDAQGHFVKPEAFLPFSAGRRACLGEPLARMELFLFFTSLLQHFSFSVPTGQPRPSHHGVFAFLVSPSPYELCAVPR
Chain of Cytochrome P450 2C19 (P33261 whole entry): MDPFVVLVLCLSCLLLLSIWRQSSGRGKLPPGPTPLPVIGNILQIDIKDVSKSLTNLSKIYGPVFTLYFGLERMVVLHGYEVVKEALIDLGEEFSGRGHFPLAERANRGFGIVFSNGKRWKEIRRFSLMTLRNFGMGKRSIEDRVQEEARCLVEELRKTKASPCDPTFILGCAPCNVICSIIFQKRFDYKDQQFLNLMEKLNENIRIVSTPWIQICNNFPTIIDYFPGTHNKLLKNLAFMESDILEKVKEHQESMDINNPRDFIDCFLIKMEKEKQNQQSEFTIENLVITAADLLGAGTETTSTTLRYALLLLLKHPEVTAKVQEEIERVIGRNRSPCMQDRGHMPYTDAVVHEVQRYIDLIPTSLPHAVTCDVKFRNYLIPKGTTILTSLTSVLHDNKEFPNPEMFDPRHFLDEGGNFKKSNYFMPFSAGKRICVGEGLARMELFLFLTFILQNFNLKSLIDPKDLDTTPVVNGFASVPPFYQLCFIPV

Consider `Oc1cc(O)c(-c2nc3ccccc3o2)cc1Cl`, for which the GI50 in [1] and in series [2] was over 50 µM throughout. Further, the IC50 in series [3] was over 1 µM.

Turning to `O=C(Nc1ccc(O)cc1)c1cc(Cl)c(O)cc1O`, the 50% growth inhibitory concentration (GI50) in series [2] is over 50 µM. In [3], the 50% inhibitory concentration (IC50) was over 1 µM.

`O=C(c1cc(Cl)c(O)cc1O)N1CCN(c2ccccc2)CC1`: the GI50 in series [1] is 9.3 µM; in [2], 19.1 µM. Moreover, the half-maximal inhibitory concentration (IC50) in series [3] is 0.481 µM.

Turning to `COC1=C2C[C@@H](C)C[C@H](OC)[C@H](O)[C@@H](C)/C=C(\C)[C@H](OC(N)=O)[C@@H](OC)/C=C\C=C(/C)C(=O)NC(=CC1=O)C2=O` [GELDANAMYCIN], the GI50 in [1] stood at 0.43 µM; in series [2], 0.56 µM. Also, in the series on NCI-H1975 [4], the viability at 1 µM worked out at 65.7%.

`O=C(c1cc(Cl)c(O)cc1O)N1CCc2ccccc2C1`: the results for the GI50 in [1] and in series [2] were 7.1 µM and 19.9 µM, respectively. In addition, the IC50 in [3] turned out to be 0.183 µM.

`O=C(Nc1ccccc1)c1cc(Cl)c(O)cc1O`: the GI50 in [2] is over 50 µM. In addition, the IC50 in [3] was over 1 µM.

Turning to `CC(C)c1cc(C(=O)N2CCc3sccc3C2)c(O)cc1O`, the concentration for half-maximal inhibition (IC50) is over 50 µM on Cytochrome P450 2D6; 0.0503 µM in [3]; over 50 µM on Cytochrome P450 1A2; over 50 µM on Cytochrome P450 2C9; over 50 µM at CYP3A; over 50 µM on Cytochrome P450 2C19. The inhibition result in series [5], in series [7], in [8], in [11], in [15] and in series [22] was “Active” each time. In addition, the GI50 in [1] amounted to 0.11 µM; in [2], 0.31 µM. For the same compound, the outcome with Mus musculus [6], in the series with NCI-H1975 [12], in the series on NCI-H1975 [14] and with NCI-H1975 [19] was Active. In addition, the Activity in the series on NCI-H1975 [9] is 3.77%; with Mus musculus [10] it was “Non-Toxic”; in the series with NCI-H1975 [13], 8.67%; with Mus musculus [18] it was “Non-Toxic”; in series [20], “Non-Toxic”; in the series with NCI-H1975 [21], 3.67%. Further, the TGI result in the series with NCI-H1975 [16] is “Active”. In addition, the viability at 0.5 µM in the series on NCI-H1975 [17] is 83.9%. In addition, in the series with NCI-H1975 [4], the viability at 1 µM was 76%.

On to `O=C(c1cc(Cl)c(O)cc1O)N1CCc2ccsc2C1`, for which the figures for the GI50 in series [1] and in [2] were 5.4 µM and 8.7 µM, respectively. Further, the concentration for half-maximal inhibition (IC50) in [3] is 0.136 µM.
